The list is not random: actives were taken first. Their share in the collection is about 2.6%.
CHT inh: inhibitors of human choline transporter CHT; High affinity choline transporter 1 (Homo sapiens), Q9GZV3; CHT-expressing cells, membrane potential dye, choline response; hits give low values; B-score at 10 µM; 310,000 tested, 0.86% active;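 active = B-score over 3 SD under the library average, and starting fluorescence ratio not unusually high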;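 note: choline stimulus applied at its EC90 after an EC20 pre-addition; B-score computed on integrated fluorescence ratio after choline addition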
Target sequence (Q9GZV3 whole entry, looked up): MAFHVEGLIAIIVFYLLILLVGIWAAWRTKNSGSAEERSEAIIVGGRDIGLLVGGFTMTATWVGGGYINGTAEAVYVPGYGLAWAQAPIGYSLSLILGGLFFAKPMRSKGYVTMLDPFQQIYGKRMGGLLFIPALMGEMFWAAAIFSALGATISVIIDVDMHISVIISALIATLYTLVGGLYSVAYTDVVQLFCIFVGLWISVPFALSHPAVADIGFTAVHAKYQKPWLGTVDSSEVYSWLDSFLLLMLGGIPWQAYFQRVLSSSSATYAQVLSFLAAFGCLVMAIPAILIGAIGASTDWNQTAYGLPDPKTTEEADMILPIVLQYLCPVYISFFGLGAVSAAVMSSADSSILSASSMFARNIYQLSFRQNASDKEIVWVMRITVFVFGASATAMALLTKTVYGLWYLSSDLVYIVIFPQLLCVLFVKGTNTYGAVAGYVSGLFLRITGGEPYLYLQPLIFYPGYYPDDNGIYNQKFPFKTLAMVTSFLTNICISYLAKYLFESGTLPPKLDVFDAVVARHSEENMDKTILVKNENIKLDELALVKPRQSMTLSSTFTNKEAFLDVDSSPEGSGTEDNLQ
T cruzi inh: inhibitors of intracellular T. cruzi growth, primary screen, luminescence, NIH3T3 host cells | T. cruzi beta-gal in NIH3T3, 90 h | inhibition, % (concentration not given with the values) | 300,000 tested, 1.4% active | AID 1885, 2009;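 active = mean inhibition across valid replicates above about 55%, limit read from the data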;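 note: signal also drops with host cell toxicity which is not excluded here; 0% = plate median of DMSO wells and 100% = zero luminescence signal; higher percent means less beta-gal luminescence so fewer parasites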
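System: mouse NIH/3T3 fibroblasts infected with β-gal-expressing T. cruzi Tulahuen C4 / Input: NIH/3T3 cells, 5,000 per well / Buffer or medium: Low-serum DMEM with 2% FBS / Probe or stimulus: 5000 reporter trypomastigotes per well / Schedule: ≥90 h infection period, 3 h prior cell attachment / Measured by: GalScreen luminescence, 60 min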
CHT allo act: CHT positive allosteric modulators, primary screen, cell-based, membrane potential dye, choline EC20 | High affinity choline transporter 1 (Homo sapiens), Q9GZV3 | CHT-expressing cells; hits give high values; LV-AA mutant CHT in HEK293 cells | B-score at 10 µM | 310,000 tested, 0.49% active;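 active = initial fluorescence not abnormally high and integrated response B-score, plate-corrected, over 3 SD above library mean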
PolyA inhibitor: polyadenylation inhibitors in yeast reporter cells, primary screen, luminescence, S. cerevisiae; S. cerevisiae SKY197-pL101 polyadenylation reporter, beta-gal luminescence; efflux-impaired pdr1/pdr3 knockout yeast; score 100 = 6 SD above DMSO; AID 1875, 2009; 300,000 tested, 0.02% active; activity score, % at 12 µM;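 active = lowest replicate activity score at least 50, where 100 means six control SD above control mean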;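 note: yeast exposed to compound for 9 h at 30 °C; higher score means more reporter readthrough which indicates perturbed polyadenylation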
CHT inh conf: CHT inhibitors, confirmation, cell-based, membrane potential dye, duplicate; shares compounds with CHT inh; CHT-expressing cells, choline membrane potential dye; LV-to-AA substituted CHT, HEK293 cells; 2,400 tested, 70% active; CHT activity remaining % of control (hits give low values), % at 10 µM;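 active = choline transporter activity left, mean of duplicates at 10 µM, below buffer-only control mean minus 3 SD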;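 note: depolarization triggered by choline at its EC90 following an EC20 pre-addition; 0% = hemicholinium-3 full block and 100% = buffer-only control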
HEK293 CHT ctr: membrane potential effects in parental HEK293, counter-screen for CHT inhibitor project, cell-based, membrane potential dye; shares compounds with CHT inh; choline response; active = decrease or increase beyond buffer ±3SD; membrane potential ratio readout (active if shifted either direction beyond buffer ±3SD; no single direction) at 10 µM; 2,400 tested, 4% active;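 note: parental cells lack the transporter so any hit is non-specific; ratio is peak minus trough fluorescence over baseline after EC90 choline challenge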
* marks the source's active call; other numbers are inactive results; i = inactive; ? = inconclusive; . = no result given.

SMILES | CHT inh | T cruzi inh | CHT allo act | PolyA inhibitor | CHT inh conf | HEK293 CHT ctr
CC1CN(C(=O)CCC(=O)NC(C)c2ccccc2)c2cc(Cl)ccc2O1 (stereo not given) | i | -1 | i | ? | 24%* | i
N=c1n(Cc2ccccc2)c2ccccc2n1Cc1ccccc1 | i | -6 | i | 10 | . | .
COC(=O)c1ccc(CC(=O)c2ccc(O)cc2O)o1 | i | -6 | i | -6 | . | .
CCC(C(=O)NC1CCCC1)N(Cc1ccco1)C(=O)CNS(=O)(=O)c1ccccc1 (stereo not given) | i | 2 | i | 18 | . | .
CCN(CC(=O)Nc1ccccc1C(F)(F)F)C(=O)Cn1c(=O)cnc2ccccc21 | i | -1 | i | 4 | . | .
CCOc1cc(NC(=S)NC)c(OCC)cc1NC(=O)c1ccco1 | i | 5 | i | -19 | . | .
O=C(COC(=O)c1ccccc1NC(=O)c1ccccc1)c1cccc([N+](=O)[O-])c1 | i | -6 | i | -12 | . | .
Fc1cccc(Cc2noc(CN3CCC(c4ccncc4)CC3)n2)c1 | -5.6* | 66* | i | -12 | 30%* | i
COc1ccc(-c2nnc(CSc3nc4ccccc4c(=O)n3CC3CCCO3)o2)cc1OC (stereo not given) | -7.4* | -5 | i | 0 | 49%* | i
Cc1cccc(CC(Cc2nc3ccccc3[nH]2)c2nc3ccccc3[nH]2)c1 (stereo not given) | -9* | 25 | i | -1 | 59%* | i
CCCc1nc2nc(C)c(NS(=O)(=O)c3ccc(C4CCCCC4)cc3)c(=O)n2[nH]1 | i | -11 | i | -5 | . | .
CCN(CC)CCCn1c2c(c(SCC(=O)Nc3ccc(OC(F)(F)F)cc3)nc1=O)CCC2 | -12* | 13 | i | -6 | 38%* | i
O=C(/C=C/c1cn(-c2ccccc2)nc1-c1cccs1)NCCN1CCOCC1 | -7.1* | -16 | i | 8 | i | i
O=C(O)c1cc([N+](=O)[O-])cc2c1C=Cc1ccccc1O2 | i | -5 | i | 6 | . | .
CCc1ccc(-n2c(SCc3c(C)noc3C)nnc2-c2ccncc2)cc1 | -5.1* | 52 | i | 7 | i | i
NS(=O)(=O)OCc1ccc(C(F)(F)F)cc1 | i | 1 | i | 4 | . | .
Cc1cccc(NC(=O)COc2cccc3c2CCN(C)C3=O)c1C | i | 11 | i | 0 | . | .
COc1ccc(N2CCN(S(=O)(=O)c3cn(C)c(=O)n(C)c3=O)CC2)cc1 | -5.3* | -5 | i | -19 | i | i
COc1cccc(NC(=O)CN(C)C(=O)c2oc3c(ccc4ccccc43)c2C)c1 | i | 14 | i | 18 | . | .
CCC(Oc1ccc(C)cc1)C(=O)Nc1ccc(S(=O)(=O)Nc2nccs2)cc1 (stereo not given) | -6.5* | 4 | i | 0 | 40%* | i
CN1CCN(C(=O)CCN2C(=O)c3ccccc3C2=O)CC1 | i | -8 | i | 13 | . | .
CCCc1cc(=O)[nH]c(SCc2nc3ccccc3s2)n1 | -5* | 1 | i | 5 | 66%* | i
C[N+](C)(C)CC=O | -6* | . | i | . | 22%* | i
COc1ccc(C(=O)NCc2nc(C)c(C)s2)cc1OC1CCN(C(C)C)CC1 | -13* | -2 | i | 30 | 3.8%* | i
Clc1ccc(CN2CCN(c3ncccn3)CC2)cc1Cl | i | 1 | i | 23 | . | .

High-throughput results from PubChem.
